Assay outcomes: PubChem, several laboratories
The sample as a whole holds a higher share of hits than the screen did.
ALR H2O2 inh: inhibitors of human sulfhydryl oxidase ALR; inhibition, % (concentration not given with the values); purified ALR, DTT oxidation, H2O2 HRP-luminol luminescence; 290,000 tested, 3.8% active;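 active = mean replicate inhibition above about 79%, with every replicate also reaching it, limit read from the data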
Target sequence (P55789 whole entry, looked up): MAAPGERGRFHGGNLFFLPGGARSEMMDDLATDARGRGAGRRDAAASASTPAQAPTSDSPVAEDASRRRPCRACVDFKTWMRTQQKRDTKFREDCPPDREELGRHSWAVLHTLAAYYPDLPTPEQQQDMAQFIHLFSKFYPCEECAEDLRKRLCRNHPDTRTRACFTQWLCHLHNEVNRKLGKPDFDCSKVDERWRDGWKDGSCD
T cell HTS: T cell immune modulators affecting CD8 T cell-vesicle binding; response (vesicle binding), % at 7 µM; 330,000 tested, 0.068% active; 2C CD8+ T cell-vesicle binding, flow cytometry; stronger effect = lower value;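 active = response, share of CD8 T cells binding vesicles, and their 90th percentile fluorescence all below set limits, cut at about 80% in these data, passing the limit was not always enough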;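 note: values below 100% mean blocked vesicle binding to the CD8+ T cells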
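Test system: purified 2C TCR transgenic mouse naive CD8+ T cells. Probe or stimulus: QL9-peptide-loaded Drosophila micro-vesicles bearing Ld, ICAM-1 and B7-1. Incubation: binding step 1.5 h, 37 °C, antibody labelling 20 min, ice. Measured by: flow cytometry of vesicle-bound cells.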
N-glyco inh: blocks N-linked glycosylation in D54 reporter cells. D54 ERlucT glycosylation luciferase reporter, 24 h; percent of 100 nM tunicamycin response. reporter increase, % at 12.5 µM. 360,000 tested, 0.23% active. AID 588692;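 active = mean luciferase reporter signal, scaled so untreated is 0 and the glycosylation-blocking control 100, at or above a set limit in every replicate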;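 note: luciferase carries N-glycosylation sites so blocking glycosylation raises the light; 0% = median of neutral control wells and 100% = median of 100 nM tunicamycin wells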
* = called active by the depositor; i = inactive; / = not tested or not shown.

SMILES	ALR H2O2 inh	T cell HTS	N-glyco inh
O=C(COC(=O)c1ccc[nH]c1=O)NC1CCCCC1	-7	140	2
O=C(CCN1CCCCC1)c1cccc(Cl)c1	/	/	0
Cc1ccc2nc(NC(=O)CSc3nc4c(c(=O)n3C)SC(C)C4)sc2c1 (stereo not given)	99*	224	6
COc1ccc(-n2cnc3cc(NCc4ccccn4)ccc32)cc1	2	i	-2
O=c1cc(CN2CCc3ccccc32)c2ccc(O)cc2o1	99*	357	-4
O=C(O)c1c(C(=O)N2N=C3/C(=C/c4ccccc4)CCCC3C2c2ccccc2)cccc1[N+](=O)[O-] (stereo not given)	-1	273	0
COc1ccccc1N1CC(C(=O)Nc2ccc(N3CCOCC3)cc2)CC1=O (stereo not given)	/	217	-2
Cc1ccccc1-c1nc(CS(=O)CC(=O)NCc2ccccc2)c(C)o1 (stereo not given)	98*	573	-1
Cc1nn(-c2ccccc2)cc1/C=N/O	29	628	2
CCc1nc2ccc(C(=O)NCCCn3ccnc3)cn2c1N(C)C(=O)COc1ccccc1	/	/	1
Cc1ccc(C(=O)COC(=O)c2ccc(Cl)c(N)c2)s1	3	204	1
COc1cc(/C=N/N2CCN(Cc3ccc(Cl)cc3)CC2)ccc1OC(C)=O	44	441	0
CNC(=O)[C@H]1O[C@@H](n2cnc3c(NCc4cccc(I)c4)ncnc32)[C@H](O)[C@@H]1O	82*	215	3
Cc1nn(-c2ccccc2)c(C)c1NC(=O)COC(=O)CCCOc1ccccc1	-16	512	0
O=C(Nc1ccccc1N1CCCC1)c1cccnc1Cl	50	373	4
CC(=O)N1CC(=O)N=C1SCC(=O)Nc1nc(-c2ccccc2)c(-c2ccccc2)s1	99*	859	8
CCN(CC(=O)NCc1ccc(Cl)cc1)C(=O)CCOc1ccc(C)cc1	1	179	1
CC1(C(=O)Nc2cnc3ccccc3c2)CCN1Cc1cc2ccccc2o1 (stereo not given)	/	/	0
COc1ccc(-n2nnnc2SCC(=O)c2ccc(O)c(O)c2)cc1	/	188	-1
CCOC1=C2[C@H](c3ccccc3Cl)N(S(=O)(=O)c3ccc(C)cc3)C[C@H]2C(C#N)(C#N)C(C#N)(C#N)C1	/	/	10
Cc1ccc(NC(=O)CSc2nc(NS(=O)(=O)c3ccccc3)cc(=O)[nH]2)cc1	98*	221	5
CC(=O)ON=C1C=CC(=C(C#N)c2ccccc2)C=C1	/	/	0
CC(/C=C/c1ccc(N(C)C)cc1)=N\N=C(/N)SC1CC(=O)N(c2ccc(C(=O)O)cc2)C1=O (stereo not given)	100*	i	-4
NC(=O)CSc1nnc(Cc2ccc3c(c2)OCO3)o1	/	403	3
CCOC(=O)N1CCC(NC(=O)c2cc(C(=O)NCc3ccc(F)cc3)ccc2CO)CC1	-1	258	0
SMILES	ALR H2O2 inh	T cell HTS	N-glyco inh
CCOC(=O)C1(C)CCCCCN1C(=O)c1ccc(C(=O)OC)cc1 (stereo not given)	/	/	4
O=C(CC(=O)N/N=C/c1ccc(O)cc1)N/N=C/c1ccc(O)cc1	99*	586	2
Nc1ccc(S(=O)(=O)NCc2ccccn2)cc1	-5	204	1
O=S(=O)(NC1=NCCCCC1)c1ccc2sc(NS(=O)(=O)c3ccc4ccccc4c3)nc2c1	87*	313	0
Cc1cccc(S(=O)(=O)NC(=O)C2(C)CCN2C(=O)Cc2ccc(-c3ccccc3)cc2)c1 (stereo not given)	/	/	2
CC(=O)N1CCN(c2ccc(Nc3ncnc4c3oc3ccccc34)cc2)CC1	99*	176	2
COc1ccc2oc(=O)c(/C(N)=N/NC(=O)c3ccncc3)cc2c1	-3	565	0
Cc1ccccc1Nc1n[nH]c(=S)s1	/	/	3
COc1cc(/C=N/Nc2ccc(Cl)c(C(=O)O)c2)ccc1OC(=O)c1cccs1	97*	331	1
O=S(=O)(c1cnccc1N1CCN(CCO)CC1)N1CCCCC1	-10	328	1
CCCCCOc1ccc(C2C(C(=O)c3ccc(C)o3)=C(O)C(=O)N2c2cc(C)on2)cc1 (stereo not given)	98*	286	1
COc1ccc([N+](=O)[O-])cc1NC(=O)CSCc1ccccc1	-9	123	-2
CC(C)c1ccc(N(CC(=O)NCc2ccc(F)cc2)C(=O)c2snc(C(N)=O)c2N)cc1	/	267	-1
CC(=O)c1ccc2c(c1)N(CCCN1CCC(CCO)CC1)c1ccccc1S2	96*	968	-1
O=C(N/N=C/c1ccc(F)cc1)c1cccc(NC(=O)c2ccc(F)cc2)c1	-2	637	4
CN(C(=O)c1cc2ccccc2o1)c1c(N)n(Cc2ccccc2)c(=O)[nH]c1=O	/	181	4
O=C(O)c1ccc(-c2ccc(/C=c3/sc4nc5ccccc5n4c3=O)o2)cc1Cl	8	483	3
O=S(=O)(Nc1ccccc1F)c1ccc(Cl)nc1	/	950	-2
